The values below come from ChEMBL document CHEMBL1137814, “Bitungolides A-F, new polyketides from the Indonesian sponge Theonella cf. swinhoei” (J Nat Prod, 2002).

SMILES strings stand for the structures. Calls of active or inactive are those of the source. No cut-off for these calls is given here.

In data set [1] the test system is brain. As to the kind of experiment: Induction of microtubule assembly in bovine brain cells by turbidimetric assay. It counts as cell-based. To be noted: Bos taurus. The procedure, abridged:
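Turbidity assay: microtubule protein at 2.0 mg/mL in Mes buffer incubated at 37 °C. Absorbance at 350 nm followed over time.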

Data set [2] deals with Dual specificity protein phosphatase 3 (Homo sapiens) (UniProt P51452). As to the kind of experiment: Inhibition of VHR expressed in Escherichia coli BL21([…]). The procedure, abridged: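 VHR dual-specificity phosphatase overexpressed in E. coli BL21(DE3). Assays run in triplicate. Compounds tested at 100 µg/mL (some at 30 µg/mL). References were tautomycin at 30 ng/mL and RK-682 at 10 µg/mL.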
Chain of Dual specificity protein phosphatase 3 (Homo sapiens) (P51452 whole entry, looked up): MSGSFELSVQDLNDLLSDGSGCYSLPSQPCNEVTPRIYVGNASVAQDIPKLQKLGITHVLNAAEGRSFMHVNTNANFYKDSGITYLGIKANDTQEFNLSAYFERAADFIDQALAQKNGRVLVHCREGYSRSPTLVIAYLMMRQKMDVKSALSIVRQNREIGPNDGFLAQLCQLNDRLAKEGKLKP

Data set [3] relates to brain. As to the kind of experiment: Induction of actin assembly in bovine brain cells by turbidimetric assay. It counts as cell-based. Conditions: Bos taurus.
Data set [4] can be described thus: Inhibition of PTP-S2. The method in brief:
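PTP-S2 overexpressed in E. coli BL21(DE3). Phosphatase assays run in triplicate. Compounds tested at 10 µg/mL, with tautomycin at 30 ng/mL as reference.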

A further data set is filed under the species Homo sapiens. As to the kind of experiment: Inhibition of PP2A from human red blood cells. The procedure, abridged:
(§1)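 PP1 (rabbit skeletal muscle) and PP2A (human red blood cells), commercial enzymes. In vitro assays run in duplicate. Compounds tested at 10 µg/mL, with tautomycin at 30 ng/mL as reference.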

Data set [5] in a line: Cytotoxicity against rat 3Y1 cells at 10 ug/ml by flow cytometry. It counts as cell-based. The method in brief:
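Rat normal fibroblast 3Y1 cells grown in Dulbecco's modified MEM with 10% fetal calf serum, humidified 5% CO2. Cell-cycle progression after treatment assessed by flow cytometry.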

The next data set deals with 3Y1 cell line. As to the kind of experiment: Induction of morphological changes in rat 3Y1 cells by indirect immunofluorescence technique. Format: functional, cell-based. The method in brief: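 3Y1 rat fibroblasts cultured in DMEM plus 10% fetal calf serum under humidified 5% CO2. Cytoskeletal changes after treatment visualized by indirect immunofluorescence microscopy.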

The species named for another data set is Oryctolagus cuniculus. As to the kind of experiment: Inhibition of rabbit muscle PP1. The method in brief: as §1

For the molecule `CC[C@@H]1C=CC(=O)O[C@@H]1[C@H](C)C[C@@H](C)[C@@H](O)C[C@H](O)/C=C\C=C/c1cccc(O)c1Cl` [BITUNGOLIDE A], the outcome (with brain [1]; in data set [2]; in the data set on brain [3]; in data set [4]; in the data set filed under Homo sapiens; in the data set with 3Y1 cell line) was inactive. Further, the outcome in the data set filed under Oryctolagus cuniculus was inactive. The outcome in data set [5] was Active.
Regarding `CC[C@@H]1C=CC(=O)O[C@@H]1[C@H](C)C[C@@H](C)[C@@H](O)C[C@H](O)/C=C/C=C/c1cccc(O)c1Cl` [BITUNGOLIDE B], the outcome (in the data set on brain [1]; in data set [2]; in the data set with brain [3]; in data set [4]; in the data set filed under Homo sapiens; in the data set with 3Y1 cell line) was inactive. In the data set filed under Oryctolagus cuniculus, the result was inactive. In addition, in data set [5], the result was Active.
Turning to `CC[C@@H]1C=CC(=O)O[C@@H]1[C@H](C)C[C@@H](C)[C@@H](O)C[C@H](O)/C=C\C=C\c1cccc(O)c1Cl` [BITUNGOLIDE C], the result (in the data set with brain [1]; in data set [2]; in the data set on brain [3]; in data set [4]; in the data set listed under Homo sapiens; in the data set on 3Y1 cell line) was inactive. The result in the data set listed under Oryctolagus cuniculus was inactive. The result in data set [5] was Active.
As to `CC[C@@H]1C=CC(=O)O[C@@H]1[C@H](C)C[C@@H](C)[C@@H](O)C[C@H](O)/C=C/C=C\c1cccc(O)c1Cl` [BITUNGOLIDE D], the result (with brain [1]; in data set [2]; in the data set with brain [3]; in data set [4]; in the data set filed under Homo sapiens; in the data set on 3Y1 cell line) was inactive. Further, the result in the data set listed under Oryctolagus cuniculus was inactive. In addition, the outcome in data set [5] was Active.
Take `CC[C@@H]1C=CC(=O)O[C@@H]1[C@H](C)C[C@@H](C)[C@@H](O)C[C@H](O)/C=C/C=C/c1ccccc1` [BITUNGOLIDE E]: the outcome (with brain [1]; in data set [2]; in the data set on brain [3]; in data set [4]; in the data set listed under Homo sapiens; in the data set with 3Y1 cell line) was inactive. The result in the data set listed under Oryctolagus cuniculus was inactive. In addition, the result in data set [5] was Active.
Turning to `CC[C@@H]1C=CC(=O)O[C@@H]1[C@H](C)CC[C@@H](O)C[C@H](O)/C=C/C=C/c1ccccc1` [BITUNGOLIDE F], the outcome (in the data set with brain [1]; in data set [2]; with brain [3]; in data set [4]; in the data set listed under Homo sapiens; with 3Y1 cell line) was inactive. Besides, the outcome in the data set listed under Oryctolagus cuniculus was inactive. For the same molecule, the outcome in data set [5] was Active.
